Laboratory results: ChEMBL document CHEMBL4400581, “First Example of Catalytic Synthesis of Difurazanohexahydrohexaazapyrenes and in Vitro Study of Their Antitumor Activity” (2019)

What was measured:
U-937 [1] = experiment: Cytotoxicity against human U937 cells by MTT assay; type: functional
Summary of the method: (§1)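 Cytotoxicity was measured by MTT assay across a range of concentrations in human tumour lines, with etoposide as the reference drug. Results are expressed as CC50.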

K562 = experiment: Cytotoxicity against human K562 cells by MTT assay; type: functional; summary of the method: as §1
HeLa = experiment: Cytotoxicity against human HeLa cells by MTT assay; type: functional; summary of the method: as §1
Jurkat = experiment: Cytotoxicity against human Jurkat cells by MTT assay; type: functional; summary of the method: as §1
U-937 [2] = experiment: Cell cycle arrest in human U937 cells assessed as accumulation at super-G2 phase at 0.05 uM measured after 24 hrs by propidium iodide staining based assay (reference value: 0.45%); type: functional
U-937 [3] = experiment: Cell cycle arrest in human U937 cells assessed as accumulation at G2/G1 phase at 0.025 uM measured after 24 hrs by propidium iodide staining based assay (reference value: 1.98%); type: functional
U-937 [4] = experiment: Cell cycle arrest in human U937 cells assessed as accumulation at sub-G1 phase at 0.2 uM measured after 24 hrs by propidium iodide staining based assay (reference value: 0.01%); type: functional
Summary of the method: (§2)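 U937 cells were exposed to the test agent at 0.2, 0.1, 0.05 or 0.025 μM for 24 h alongside an untreated control. DNA content was measured by propidium iodide staining and flow cytometry, giving the G0/G1, S and G2+M fractions and the hypodiploid pre-G0 (sub-G1) population. Values are means ± SD of three independent experiments, compared with control (p < 0.05, p < 0.01).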

U-937 [5] = experiment: Cell cycle arrest in human U937 cells assessed as accumulation at G1 phase at 0.1 uM measured after 24 hrs by propidium iodide staining based assay (reference value: 41.98%); type: functional; summary of the method: as §2
U-937 [6] = experiment: Induction of apoptosis in human U937 cells assessed as live cells at 0.05 uM measured after 24 hrs by Annexin alexa fluor 488/7AAD staining based flow cytometry (reference value: 98.31%); type: functional
U-937 [7] = experiment: Induction of apoptosis in human U937 cells assessed as necrotic cells at 0.1 uM measured after 24 hrs by Annexin alexa fluor 488/7AAD staining based flow cytometry (reference value: 0.19%); type: functional
U-937 [8] = experiment: Cell cycle arrest in human U937 cells assessed as accumulation at S phase at 0.2 uM measured after 24 hrs by propidium iodide staining based assay (reference value: 45.88%); type: functional; summary of the method: as §2
U-937 [9] = experiment: Induction of apoptosis in human U937 cells assessed as early apoptotic cells at 0.05 uM measured after 24 hrs by Annexin alexa fluor 488/7AAD staining based flow cytometry (reference value: 1.45%); type: functional
U-937 [10] = experiment: Induction of apoptosis in human U937 cells assessed as live cells at 0.025 uM measured after 24 hrs by Annexin alexa fluor 488/7AAD staining based flow cytometry (reference value: 98.31%); type: functional
U-937 [11] = experiment: Cell cycle arrest in human U937 cells assessed as accumulation at super-G2 phase at 0.1 uM measured after 24 hrs by propidium iodide staining based assay (reference value: 0.45%); type: functional
U-937 [12] = experiment: Induction of apoptosis in human U937 cells assessed as late apoptotic cells at 0.025 uM measured after 24 hrs by Annexin alexa fluor 488/7AAD staining based flow cytometry (reference value: 0.05%); type: functional
U-937 [13] = experiment: Cell cycle arrest in human U937 cells assessed as accumulation at G1 phase at 0.05 uM measured after 24 hrs by propidium iodide staining based assay (reference value: 41.98%); type: functional; summary of the method: as §2
U-937 [14] = experiment: Cell cycle arrest in human U937 cells assessed as accumulation at G2/G1 phase at 0.05 uM measured after 24 hrs by propidium iodide staining based assay (reference value: 1.98%); type: functional
U-937 [15] = experiment: Induction of apoptosis in human U937 cells assessed as early apoptotic cells at 0.1 uM measured after 24 hrs by Annexin alexa fluor 488/7AAD staining based flow cytometry (reference value: 1.45%); type: functional
U-937 [16] = experiment: Cell cycle arrest in human U937 cells assessed as accumulation at sub-G1 phase at 0.1 uM measured after 24 hrs by propidium iodide staining based assay (reference value: 0.01%); type: functional; summary of the method: as §2
U-937 [17] = experiment: Cell cycle arrest in human U937 cells assessed as accumulation at sub-G1 phase at 0.025 uM measured after 24 hrs by propidium iodide staining based assay (reference value: 0.01%); type: functional; summary of the method: as §2
U-937 [18] = experiment: Cell cycle arrest in human U937 cells assessed as accumulation at G2/G1 phase at 0.2 uM measured after 24 hrs by propidium iodide staining based assay (reference value: 1.98%); type: functional
U-937 [19] = experiment: Cell cycle arrest in human U937 cells assessed as accumulation at super-G2 phase at 0.025 uM measured after 24 hrs by propidium iodide staining based assay (reference value: 0.45%); type: functional
U-937 [20] = experiment: Induction of apoptosis in human U937 cells assessed as live cells at 0.1 uM measured after 24 hrs by Annexin alexa fluor 488/7AAD staining based flow cytometry (reference value: 98.31%); type: functional
U-937 [21] = experiment: Cell cycle arrest in human U937 cells assessed as accumulation at S phase at 0.05 uM measured after 24 hrs by propidium iodide staining based assay (reference value: 45.88%); type: functional; summary of the method: as §2
U-937 [22] = experiment: Cell cycle arrest in human U937 cells assessed as accumulation at S phase at 0.1 uM measured after 24 hrs by propidium iodide staining based assay (reference value: 45.88%); type: functional; summary of the method: as §2
U-937 [23] = experiment: Cell cycle arrest in human U937 cells assessed as accumulation at super-G2 phase at 0.2 uM measured after 24 hrs by propidium iodide staining based assay (reference value: 0.45%); type: functional
U-937 [24] = experiment: Induction of apoptosis in human U937 cells measured after 24 hrs by Annexin alexa fluor 488/7AAD staining based flow cytometry; type: functional, cell-based
Summary of the method: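 Treated U937 cells were stained with annexin V Alexa Fluor 488 and 7AAD. Fluorescence intensity was read by flow cytometry, with etoposide run as the reference drug.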

U-937 [25] = experiment: Induction of apoptosis in human U937 cells assessed as late apoptotic cells at 0.2 uM measured after 24 hrs by Annexin alexa fluor 488/7AAD staining based flow cytometry (reference value: 0.05%); type: functional
U-937 [26] = experiment: Cell cycle arrest in human U937 cells assessed as accumulation at G2 phase at 0.1 uM measured after 24 hrs by propidium iodide staining based assay (reference value: 10.7%); type: functional; summary of the method: as §2
U-937 [27] = experiment: Cell cycle arrest in human U937 cells assessed as accumulation at S phase at 0.025 uM measured after 24 hrs by propidium iodide staining based assay (reference value: 45.88%); type: functional; summary of the method: as §2
U-937 [28] = experiment: Induction of apoptosis in human U937 cells assessed as late apoptotic cells at 0.05 uM measured after 24 hrs by Annexin alexa fluor 488/7AAD staining based flow cytometry (reference value: 0.05%); type: functional
U-937 [29] = experiment: Cell cycle arrest in human U937 cells assessed as accumulation at G2 phase at 0.2 uM measured after 24 hrs by propidium iodide staining based assay (reference value: 10.7%); type: functional; summary of the method: as §2
U-937 [30] = experiment: Cell cycle arrest in human U937 cells assessed as accumulation at G1 phase at 0.2 uM measured after 24 hrs by propidium iodide staining based assay (reference value: 41.98%); type: functional; summary of the method: as §2
U-937 [31] = experiment: Induction of apoptosis in human U937 cells assessed as necrotic cells at 0.025 uM measured after 24 hrs by Annexin alexa fluor 488/7AAD staining based flow cytometry (reference value: 0.19%); type: functional
U-937 [32] = experiment: Cell cycle arrest in human U937 cells assessed as accumulation at G2/G1 phase at 0.1 uM measured after 24 hrs by propidium iodide staining based assay (reference value: 1.98%); type: functional
U-937 [33] = experiment: Induction of apoptosis in human U937 cells assessed as late apoptotic cells at 0.1 uM measured after 24 hrs by Annexin alexa fluor 488/7AAD staining based flow cytometry (reference value: 0.05%); type: functional
U-937 [34] = experiment: Induction of apoptosis in human U937 cells assessed as live cells at 0.2 uM measured after 24 hrs by Annexin alexa fluor 488/7AAD staining based flow cytometry (reference value: 98.31%); type: functional
U-937 [35] = experiment: Cell cycle arrest in human U937 cells assessed as accumulation at sub-G1 phase at 0.05 uM measured after 24 hrs by propidium iodide staining based assay (reference value: 0.01%); type: functional; summary of the method: as §2
U-937 [36] = experiment: Cell cycle arrest in human U937 cells assessed as accumulation at G2 phase at 0.025 uM measured after 24 hrs by propidium iodide staining based assay (reference value: 10.7%); type: functional; summary of the method: as §2
U-937 [37] = experiment: Induction of apoptosis in human U937 cells assessed as early apoptotic cells at 0.2 uM measured after 24 hrs by Annexin alexa fluor 488/7AAD staining based flow cytometry (reference value: 1.45%); type: functional
U-937 [38] = experiment: Cell cycle arrest in human U937 cells assessed as accumulation at G1 phase at 0.025 uM measured after 24 hrs by propidium iodide staining based assay (reference value: 41.98%); type: functional; summary of the method: as §2
U-937 [39] = experiment: Induction of apoptosis in human U937 cells assessed as necrotic cells at 0.05 uM measured after 24 hrs by Annexin alexa fluor 488/7AAD staining based flow cytometry (reference value: 0.19%); type: functional
U-937 [40] = experiment: Cell cycle arrest in human U937 cells assessed as accumulation at G2 phase at 0.05 uM measured after 24 hrs by propidium iodide staining based assay (reference value: 10.7%); type: functional; summary of the method: as §2
U-937 [41] = experiment: Induction of apoptosis in human U937 cells assessed as early apoptotic cells at 0.025 uM measured after 24 hrs by Annexin alexa fluor 488/7AAD staining based flow cytometry (reference value: 1.45%); type: functional
U-937 [42] = experiment: Induction of apoptosis in human U937 cells assessed as necrotic cells at 0.2 uM measured after 24 hrs by Annexin alexa fluor 488/7AAD staining based flow cytometry (reference value: 0.19%); type: functional

Compound: C1CCCC(N2CN3c4nonc4N4CN(C5CCCCCCC5)CN5c6nonc6N(C2)C3C45)CCC1 (stereo not given)
- Activity (U-937 [1]): Dose-dependent effect
- CC50 (U-937 [1]): 580 nM
- Activity (K562): Dose-dependent effect
- CC50 (K562): 740 nM
- Activity (HeLa): Dose-dependent effect
- CC50 (HeLa): 1370 nM
- Activity (Jurkat): Dose-dependent effect
- CC50 (Jurkat): 620 nM

Compound: C1CC2CC1CC2N1CN2c3nonc3N3CN(C4CC5CCC4C5)CN4c5nonc5N(C1)C2C34 (stereo not given)
- Activity (U-937 [2]): 2.07%
- Activity (U-937 [1]): Dose-dependent effect
- CC50 (U-937 [1]): 110 nM
- Activity (U-937 [3]): 1.98%
- Activity (U-937 [4]): 20.66%
- Activity (U-937 [5]): 34.01%
- Activity (U-937 [6]): 60.65%
- Activity (U-937 [7]): 1.31%
- Activity (U-937 [8]): 38.89%
- Activity (U-937 [9]): 10.94%
- Activity (U-937 [10]): 71.74%
- Activity (U-937 [11]): 0.94%
- Activity (U-937 [12]): 16.54%
- Activity (U-937 [13]): 30.09%
- Activity (U-937 [14]): 1.93%
- Activity (U-937 [15]): 15.52%
- Activity (U-937 [16]): 16.73%
- Activity (U-937 [17]): 6.37%
- Activity (U-937 [18]): 1.91%
- Activity (K562): Dose-dependent effect
- CC50 (K562): 210 nM
- Activity (U-937 [19]): 2.28%
- Activity (U-937 [20]): 42.25%
- Activity (U-937 [21]): 41.7%
- Activity (U-937 [22]): 32.87%
- Activity (U-937 [23]): 1.38%
- Activity (HeLa): Dose-dependent effect
- CC50 (HeLa): 320 nM
- Activity (U-937 [24]): Dose-dependent effect
- Activity (U-937 [25]): 53.07%
- Activity (U-937 [26]): 2.83%
- Activity (U-937 [27]): 48.65%
- Activity (U-937 [28]): 27.01%
- Activity (U-937 [29]): 3.12%
- Activity (U-937 [30]): 17.74%
- Activity (U-937 [31]): 1.28%
- Activity (U-937 [32]): 1.98%
- Activity (Jurkat): Dose-dependent effect
- CC50 (Jurkat): 160 nM
- Activity (U-937 [33]): 40.93%
- Activity (U-937 [34]): 23.18%
- Activity (U-937 [35]): 11.01%
- Activity (U-937 [36]): 4.11%
- Activity (U-937 [37]): 19.35%
- Activity (U-937 [38]): 35.15%
- Activity (U-937 [39]): 1.4%
- Activity (U-937 [40]): 3.29%
- Activity (U-937 [41]): 10.44%
- Activity (U-937 [42]): 4.4%

Compound: C1CCCC(N2CN3c4nonc4N4CN(C5CCCCCC5)CN5c6nonc6N(C2)C3C45)CC1 (stereo not given)
- Activity (U-937 [1]): Dose-dependent effect
- CC50 (U-937 [1]): 590 nM
- Activity (K562): Dose-dependent effect
- CC50 (K562): 690 nM
- Activity (HeLa): Dose-dependent effect
- CC50 (HeLa): 1210 nM
- Activity (Jurkat): Dose-dependent effect
- CC50 (Jurkat): 570 nM
